Results published in ChEMBL document CHEMBL3576859, “Novel benzamide-based histamine h3 receptor antagonists: the identification of two candidates for clinical development” (ACS Med Chem Lett, 2015).
The source made the active and inactive calls. The calls are words filed in the database; no cut-off is given here.

How the values were obtained:
[1] = target: Cytochrome P450 2D6 (Homo sapiens, UniProt P10635); test: Inhibition of CYP2D6 (unknown origin); type: ADME
Summary of the method: (§1)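 CYP1A2, 2C9, 2C19, 2D6 and 3A4 inhibition measured and reported as IC₅₀ (μM).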

[2] = Toxicity in po dosed rat administered up to 28 days; type: organism-based; conditions: in vivo
Summary of the method: (§2)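 Rats dosed orally at up to 250 mg/kg daily for up to 28 days. Monitored for clinical signs (salivation, activity), body weight, food consumption and clinical pathology; NOAEL derived.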

[3] = test system: Canis familiaris; test: Toxicity in dog at 10 to 75 mg/kg/day administered for 5 days; type: organism-based, Canis lupus familiaris; conditions: in vivo, 120 h
[4] = Clearance in Sprague-Dawley rat; type: ADME, organism-based; conditions: in vivo
[5] = target: T1, Cytochrome P450 1A2 (Homo sapiens, UniProt P05177); test: Inhibition of CYP1A2 (unknown origin); type: ADME; summary of the method: as §1
T1 sequence (P05177 whole entry): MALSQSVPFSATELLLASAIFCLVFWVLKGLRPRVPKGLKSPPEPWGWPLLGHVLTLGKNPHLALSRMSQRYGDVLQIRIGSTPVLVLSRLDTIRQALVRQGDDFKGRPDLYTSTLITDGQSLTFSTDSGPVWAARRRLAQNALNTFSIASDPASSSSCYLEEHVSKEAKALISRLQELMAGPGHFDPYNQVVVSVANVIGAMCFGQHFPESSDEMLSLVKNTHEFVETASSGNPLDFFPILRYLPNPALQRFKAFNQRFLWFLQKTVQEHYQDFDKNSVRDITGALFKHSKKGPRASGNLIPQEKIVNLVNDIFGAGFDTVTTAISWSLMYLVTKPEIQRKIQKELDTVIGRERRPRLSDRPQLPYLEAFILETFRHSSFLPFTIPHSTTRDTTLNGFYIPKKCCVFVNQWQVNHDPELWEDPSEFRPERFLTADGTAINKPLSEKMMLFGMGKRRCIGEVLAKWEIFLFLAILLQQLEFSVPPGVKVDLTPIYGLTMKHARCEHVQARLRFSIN

[6] = Oral bioavailability in Sprague-Dawley rat at 10 mg/kg; type: ADME, organism-based; conditions: in vivo
[7] = Elimination half life in human at 2 mg; type: ADME, organism-based; conditions: in vivo, read-out: beta t1/2 (converted)
Summary of the method: (§3)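 Mean elimination half-life determined in human dose groups receiving 2 mg and 5 mg.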

[8] = test system: Rattus norvegicus; test: Toxicity in rat assessed as decrease in food consumption at 250 mg/kg, po administered up to 28 days; type: organism-based; conditions: in vivo, 672 h; summary of the method: as §2
[9] = test system: Rattus norvegicus; test: Toxicity in rat assessed as induction of mild and sporadic salivation at 250 mg/kg, po administered up to 28 days; type: organism-based; conditions: in vivo, 672 h; summary of the method: as §2
[10] = target: Voltage-gated inwardly rectifying potassium channel KCNH2 (Homo sapiens, UniProt Q12809); test: Displacement of [3H]-astemizole from human ERG expressed in HEK293 cells after 60 mins by scintillation counting analysis; type: cell-based
Chain of Voltage-gated inwardly rectifying potassium channel KCNH2 (Q12809 whole entry): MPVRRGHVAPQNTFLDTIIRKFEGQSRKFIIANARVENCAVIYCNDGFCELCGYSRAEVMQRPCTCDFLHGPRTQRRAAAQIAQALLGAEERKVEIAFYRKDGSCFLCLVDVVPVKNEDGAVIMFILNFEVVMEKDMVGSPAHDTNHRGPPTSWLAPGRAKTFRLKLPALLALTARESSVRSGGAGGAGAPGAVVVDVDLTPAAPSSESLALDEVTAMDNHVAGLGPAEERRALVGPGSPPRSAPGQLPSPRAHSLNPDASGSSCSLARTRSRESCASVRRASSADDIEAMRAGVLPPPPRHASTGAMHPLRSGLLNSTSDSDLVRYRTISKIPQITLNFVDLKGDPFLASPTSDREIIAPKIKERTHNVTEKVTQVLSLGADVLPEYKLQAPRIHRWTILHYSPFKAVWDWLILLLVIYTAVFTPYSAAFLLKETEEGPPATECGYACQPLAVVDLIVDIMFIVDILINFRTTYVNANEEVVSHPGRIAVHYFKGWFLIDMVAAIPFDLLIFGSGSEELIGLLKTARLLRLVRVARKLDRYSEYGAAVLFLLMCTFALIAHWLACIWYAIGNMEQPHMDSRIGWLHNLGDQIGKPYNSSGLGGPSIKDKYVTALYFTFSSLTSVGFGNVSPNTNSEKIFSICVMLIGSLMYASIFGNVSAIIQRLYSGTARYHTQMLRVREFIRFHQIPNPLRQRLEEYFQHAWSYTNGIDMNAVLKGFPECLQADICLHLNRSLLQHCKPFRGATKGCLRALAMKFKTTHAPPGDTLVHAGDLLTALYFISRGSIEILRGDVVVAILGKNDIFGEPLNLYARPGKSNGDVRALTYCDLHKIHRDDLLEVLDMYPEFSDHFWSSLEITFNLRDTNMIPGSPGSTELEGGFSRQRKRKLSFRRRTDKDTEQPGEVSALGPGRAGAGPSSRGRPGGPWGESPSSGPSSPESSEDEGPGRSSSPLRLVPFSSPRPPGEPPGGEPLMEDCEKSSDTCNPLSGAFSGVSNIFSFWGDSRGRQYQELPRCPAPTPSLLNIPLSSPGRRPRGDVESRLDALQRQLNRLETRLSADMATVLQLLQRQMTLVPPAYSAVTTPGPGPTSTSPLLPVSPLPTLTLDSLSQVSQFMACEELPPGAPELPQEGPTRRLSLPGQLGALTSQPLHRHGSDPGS

[11] = species: Mus musculus; test: Toxicity in mouse; type: organism-based; conditions: in vivo
[12] = test system: Rattus norvegicus; test: Toxicity in rat assessed as decrease in body weight at 250 mg/kg, po administered up to 28 days; type: organism-based; conditions: in vivo, 672 h; summary of the method: as §2
[13] = Apparent permeability across basolateral to apical side in human Caco2 cells at 10 uM […] by LC/MS/MS analysis; type: ADME, cell-based; conditions: Caco-2
Summary of the method: (§4)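 Caco-2 monolayer permeability measured in both directions, apical-to-basolateral and basolateral-to-apical. Reported as P_app (×10−⁶ cm/s), given as A−B/B−A pairs.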

[14] = test system: Rattus norvegicus; test: Toxicity in Sprague-Dawley rat assessed as effect on rapid eye movement sleep at 10 mg/kg, sc administered during light sleep phase measured over first 6 hrs post-treatment; type: organism-based; conditions: in vivo
[15] = target: Cytochrome P450 2C9 (Homo sapiens, UniProt P11712); test: Inhibition of CYP2C9 (unknown origin); type: ADME; summary of the method: as §1
Chain of Cytochrome P450 2C9 (P11712 whole entry): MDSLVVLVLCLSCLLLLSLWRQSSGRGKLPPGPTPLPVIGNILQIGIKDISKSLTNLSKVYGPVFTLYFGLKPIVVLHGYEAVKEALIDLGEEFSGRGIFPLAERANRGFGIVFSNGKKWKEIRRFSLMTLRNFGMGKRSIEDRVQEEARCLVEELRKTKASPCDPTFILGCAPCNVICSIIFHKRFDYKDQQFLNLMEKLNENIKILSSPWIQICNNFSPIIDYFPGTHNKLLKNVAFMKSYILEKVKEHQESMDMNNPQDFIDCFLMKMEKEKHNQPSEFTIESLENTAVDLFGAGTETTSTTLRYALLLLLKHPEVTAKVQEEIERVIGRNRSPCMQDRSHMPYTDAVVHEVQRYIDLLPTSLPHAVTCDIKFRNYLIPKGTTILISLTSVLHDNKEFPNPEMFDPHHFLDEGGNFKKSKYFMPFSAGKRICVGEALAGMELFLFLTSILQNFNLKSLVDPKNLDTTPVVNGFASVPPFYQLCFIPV

[16] = species: Homo sapiens; test: Toxicity in human assessed as insomnia; type: organism-based; conditions: in vivo
[17] = Metabolic stability in human liver microsomes assessed as compound remaining at 1 uM after 15 mins; type: ADME; conditions: read-out: Stability
Summary of the method: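 Compound incubated with human liver microsomes for 15 min. Read-out is percent parent remaining.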

[18] = test system: Rattus norvegicus; test: Wake-promoting activity in Sprague-Dawley rat assessed as increase in time spent awake at 10 mg/kg, sc administered during light sleep phase measured over first 6 hrs post-treatment; type: functional
Summary of the method: (§5)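 Rats treated during the light sleep phase. Time awake, NREM and REM sleep duration scored over the first 6 h post-treatment.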

[19] = Plasma protein binding in human; type: ADME, cell-free; conditions: read-out: PPB (converted)
[20] = Drug uptake in Sprague-Dawley rat brain at 3 mg/kg, po measured at 1 hr; type: ADME, organism-based; conditions: read-out: Drug uptake
Summary of the method: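 Rats dosed orally at 3 mg/kg. Brain drug concentration (μM) measured at 1 h post-dose.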

[21] = Volume of distribution at steady state in Sprague-Dawley rat; type: ADME, organism-based; conditions: in vivo, read-out: Vdss
[22] = target: Cytochrome P450 3A4 (Homo sapiens, UniProt P08684); test: Inhibition of CYP3A4 (unknown origin); type: ADME; summary of the method: as §1
Chain of Cytochrome P450 3A4 (P08684 whole entry): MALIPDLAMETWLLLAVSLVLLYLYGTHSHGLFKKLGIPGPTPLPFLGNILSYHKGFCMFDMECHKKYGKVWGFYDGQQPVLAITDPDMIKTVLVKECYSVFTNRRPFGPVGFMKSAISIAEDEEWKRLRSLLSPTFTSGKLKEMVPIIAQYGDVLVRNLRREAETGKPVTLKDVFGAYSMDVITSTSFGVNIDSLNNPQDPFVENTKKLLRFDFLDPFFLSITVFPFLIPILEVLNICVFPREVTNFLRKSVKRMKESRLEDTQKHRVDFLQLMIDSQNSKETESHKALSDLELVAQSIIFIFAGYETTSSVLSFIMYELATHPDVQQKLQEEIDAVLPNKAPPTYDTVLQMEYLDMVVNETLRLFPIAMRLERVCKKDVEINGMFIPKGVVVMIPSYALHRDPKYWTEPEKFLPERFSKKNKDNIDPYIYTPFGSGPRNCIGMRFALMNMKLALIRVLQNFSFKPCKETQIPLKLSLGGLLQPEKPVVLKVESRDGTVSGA

[23] = test system: Rattus norvegicus; test: Toxicity in Sprague-Dawley rat assessed as increase in locomotor activity at 10 mg/kg, sc; type: organism-based; conditions: in vivo
[24] = target: Histamine H3 receptor (Homo sapiens, UniProt Q9Y5N1); test: Displacement of N-[3H]methylhistamine from human histamine H3 receptor expressed in human SK-N-MC cells after 45 mins; type: cell-based
Chain of Histamine H3 receptor (Q9Y5N1 whole entry): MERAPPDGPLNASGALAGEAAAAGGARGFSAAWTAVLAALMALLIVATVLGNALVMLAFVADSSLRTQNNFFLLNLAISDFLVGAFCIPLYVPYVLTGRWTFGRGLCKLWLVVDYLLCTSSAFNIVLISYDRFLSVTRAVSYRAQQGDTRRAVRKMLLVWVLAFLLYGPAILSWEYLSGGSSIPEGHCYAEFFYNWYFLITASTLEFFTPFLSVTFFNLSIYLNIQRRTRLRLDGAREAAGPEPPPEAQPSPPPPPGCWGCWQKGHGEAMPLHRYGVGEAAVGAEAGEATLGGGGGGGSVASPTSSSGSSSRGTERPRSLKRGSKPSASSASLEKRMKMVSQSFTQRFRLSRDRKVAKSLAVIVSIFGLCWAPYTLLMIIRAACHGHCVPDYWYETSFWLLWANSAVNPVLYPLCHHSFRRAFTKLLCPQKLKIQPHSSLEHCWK

[25] = test system: Rattus norvegicus; test: Wake-promoting activity in Sprague-Dawley rat assessed as decrease in non-rapid eye movement sleep duration at 10 mg/kg, sc administered during light sleep phase measured over first 6 hrs post-treatment; type: functional, organism-based; summary of the method: as §5
[26] = target: Voltage-gated L-type calcium channel (Rattus norvegicus, UniProt P22002+Q02485+P27732); test: Binding affinity to rat L-type calcium channel at 1 uM
[27] = Elimination half life in human at 5 mg; type: ADME, organism-based; conditions: in vivo, read-out: beta t1/2 (converted); summary of the method: as §3
[28] = target: Cytochrome P450 2C19 (Homo sapiens, UniProt P33261); test: Inhibition of CYP2C19 (unknown origin); type: ADME; summary of the method: as §1
Chain of Cytochrome P450 2C19 (P33261 whole entry): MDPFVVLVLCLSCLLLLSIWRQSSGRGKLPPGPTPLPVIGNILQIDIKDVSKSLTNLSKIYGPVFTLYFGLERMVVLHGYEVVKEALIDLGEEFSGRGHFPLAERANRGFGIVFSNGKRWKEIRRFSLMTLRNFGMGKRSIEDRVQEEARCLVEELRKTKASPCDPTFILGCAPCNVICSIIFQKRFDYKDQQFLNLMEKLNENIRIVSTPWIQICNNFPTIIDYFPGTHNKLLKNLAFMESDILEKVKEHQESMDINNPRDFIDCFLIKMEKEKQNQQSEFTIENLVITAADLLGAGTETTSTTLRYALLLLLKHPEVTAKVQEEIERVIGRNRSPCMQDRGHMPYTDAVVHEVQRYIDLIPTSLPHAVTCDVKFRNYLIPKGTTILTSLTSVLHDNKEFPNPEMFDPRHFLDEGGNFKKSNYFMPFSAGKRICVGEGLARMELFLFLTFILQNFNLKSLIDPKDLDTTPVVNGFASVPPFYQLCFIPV

[29] = test system: Rattus norvegicus; test: Toxicity in rat assessed as decrease in locomotor activity at 250 mg/kg, po administered up to 28 days; type: organism-based; conditions: in vivo, 672 h; summary of the method: as §2
[30] = test system: Rattus norvegicus; test: Ex vivo histamine H3 receptor occupancy in Sprague-Dawley rat striatum at 3 mg/kg, po measured at 1 hr by autoradiographic analysis; type: functional
Summary of the method: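 After a 3 mg/kg oral dose in rats, ex vivo H3 receptor occupancy was determined by autoradiography at 1 h. Values are mean ± SD.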

[31] = Half life in Sprague-Dawley rat at 1 mg/kg, iv; type: ADME, organism-based; conditions: in vivo
[32] = Apparent permeability across apical to basolateral side in human Caco2 cells at 10 uM after 60 mins by LC/MS/MS analysis; type: ADME, cell-based; conditions: Caco-2; summary of the method: as §4
[33] = test system: Rattus norvegicus; test: Toxicity in rat assessed as clinical pathology alteration at 250 mg/kg, po administered up to 28 days; type: organism-based; conditions: in vivo, 672 h; summary of the method: as §2
[34] = test system: Rattus norvegicus; test: Ex vivo histamine H3 receptor occupancy in Sprague-Dawley rat striatum at 10 mg/kg, sc by autoradiographic analysis; type: functional
Summary of the method: (§6)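 Ex vivo H3 receptor occupancy measured after 10 mg/kg subcutaneous dosing in rats. Plasma Cmax was determined in parallel.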

[35] = species: Homo sapiens; test: Ex vivo histamine H3 receptor occupancy in human assessed as plasma concentration required to cause maximal receptor occupancy; type: functional
[36] = Half life in human; type: ADME, organism-based; conditions: in vivo
Summary of the method: (§7)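 Humans given single oral doses. Time to peak plasma concentration and mean t1/2 were determined across the dose range (10–400 mg).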

[37] = species: Rattus norvegicus; test: Toxicity in rat assessed as phospholipidosis; conditions: in vivo
[38] = test system: Rattus norvegicus; test: Ex vivo histamine H3 receptor occupancy in Sprague-Dawley rat striatum assessed as maximum plasma concentration required to cause >80% receptor occupancy at 10 mg/kg, sc; type: functional; summary of the method: as §6
[39] = species: Rattus norvegicus; test: Toxicity in rat assessed as phospholipidosis; type: organism-based; conditions: in vivo
[40] = Metabolic stability in Sprague-Dawley rat liver microsomes assessed as compound remaining at 1 uM after 15 mins; type: ADME; conditions: read-out: Stability
Summary of the method: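 Rat liver microsomes incubated with compound for 15 min. Stability expressed as percent of parent remaining.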

[41] = Inhibition of CYP450 in human liver microsomes; type: ADME
[42] = Tmax in po dosed human; type: ADME, organism-based; conditions: in vivo; summary of the method: as §7
[43] = species: Canis familiaris; test: Toxicity in dog assessed as phospholipidosis; type: organism-based, Canis lupus familiaris; conditions: in vivo

Chain of Cytochrome P450 2D6 (P10635 whole entry): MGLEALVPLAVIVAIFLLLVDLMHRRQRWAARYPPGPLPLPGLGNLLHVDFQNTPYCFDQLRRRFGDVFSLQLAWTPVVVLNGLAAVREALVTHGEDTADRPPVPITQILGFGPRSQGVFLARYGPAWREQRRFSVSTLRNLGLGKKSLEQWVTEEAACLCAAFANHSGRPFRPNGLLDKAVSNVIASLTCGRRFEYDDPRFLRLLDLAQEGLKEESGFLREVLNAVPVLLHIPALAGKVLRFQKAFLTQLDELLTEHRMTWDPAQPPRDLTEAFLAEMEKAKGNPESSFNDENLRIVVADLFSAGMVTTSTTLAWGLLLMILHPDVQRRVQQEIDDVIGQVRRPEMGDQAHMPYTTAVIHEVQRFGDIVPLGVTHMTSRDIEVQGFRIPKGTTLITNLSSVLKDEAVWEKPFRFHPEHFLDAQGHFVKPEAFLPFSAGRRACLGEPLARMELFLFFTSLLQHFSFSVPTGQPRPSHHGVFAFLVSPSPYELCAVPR

## CC(C)N1CCN(C(=O)c2ccc(CN3CCOCC3)cc2)CC1.O=C(O)/C=C\C(=O)O
[1]
  IC50: > 40 µM
[2]
  NOAEL at 672 h: 25 mg/kg/day
[3]
  Activity: Non-toxic
[4]
  clearance: 12.8 mL/min/kg
[5]
  IC50: > 40 µM
[6]
  bioavailability: 62%
[7]
  half-life: 2950 min
[8]
  Activity: Toxic
[9]
  Activity: Toxic
[10]
  IC50: > 10 µM
[11]
  Activity: Non-toxic
[12]
  Activity: Toxic
[13]
  Papp B→A at 10 µM: 20.9 ×10⁻⁶ cm/s
[14]
  Activity: Non-toxic
[15]
  IC50: > 40 µM
[16]
  Activity: Toxic
[17]
  remaining at 0.25 h, 1 µM: 65%
[18]
  Time: 1 h
[19]
  fraction unbound: 0.876
[20]
  concentration at 1 h: 5.37 µM
[21]
  Vd: 3.6 L/kg
[22]
  IC50: > 40 µM
[23]
  Activity: Non-toxic
[24]
  Ki: 2.5 nM
[25]
  Activity: Active
[26]
  Activity: Not Active
[27]
  half-life: 2.34 days
[28]
  IC50: > 40 µM
[29]
  Activity: Toxic
[30]
  Occ: 86%
[31]
  half-life: 192 min
[32]
  Papp A→B at 1 h, 10 µM: 22.4 ×10⁻⁶ cm/s
[33]
  Activity: Toxic

## Cl.O=C(c1ccc(CN2CCOCC2)cc1)N1CCN(C2CC2)CC1
[34]
  Occ: >80%
[4]
  clearance: 21.6 mL/min/kg
[6]
  bioavailability: 112%
[35]
  Activity: 200 ng/mL
[10]
  IC50: > 10 µM
[13]
  Papp B→A at 10 µM: 37.8 ×10⁻⁶ cm/s
[36]
  half-life: 834 min
[37]
  Activity: Non-toxic
[17]
  remaining at 0.25 h, 1 µM: 96.1%
[38]
  Activity: 1933 ng/mL
[39]
  Activity: Non-toxic
[40]
  remaining at 0.25 h, 1 µM: 44.1%
[20]
  concentration at 1 h: 2.54 µM
[21]
  Vd: 1.7 L/kg
[26]
  Activity: Not Active
[41]
  inhibition (INH): Not Active
[42]
  Tmax: 30 min
[30]
  Occ: 58%
[31]
  half-life: 54 min
[32]
  Papp A→B at 1 h, 10 µM: 108 ×10⁻⁶ cm/s
[43]
  Activity: Non-toxic

## O=C(c1ccc(CN2CCC(F)CC2)cc1)N1CCN(C2CC2)CC1
[4]
  clearance: 41.4 mL/min/kg
[6]
  bioavailability: 14%
[10]
  IC50: > 10 µM
[17]
  remaining at 0.25 h, 1 µM: 83.6%
[40]
  remaining at 0.25 h, 1 µM: 26.8%
[20]
  concentration at 1 h: 0.54 µM
[21]
  Vd: 3.9 L/kg
[30]
  Occ: 25%
[31]
  half-life: 66 min

## O=C(c1ccc(CN2CCOCC2)cc1)N1CCN(C2CCC2)CC1
[4]
  clearance: 34.9 mL/min/kg
[6]
  bioavailability: 85%
[10]
  IC50: > 10 µM
[13]
  Papp B→A at 10 µM: 22.4 ×10⁻⁶ cm/s
[17]
  remaining at 0.25 h, 1 µM: 85.4%
[40]
  remaining at 0.25 h, 1 µM: 49.6%
[20]
  concentration at 1 h: 8.1 µM
[21]
  Vd: 6.4 L/kg
[24]
  Ki: 1.3 nM
[26]
  Activity: Not Active
[30]
  Occ: 96%
[31]
  half-life: 126 min
[32]
  Papp A→B at 1 h, 10 µM: 71.2 ×10⁻⁶ cm/s
